We go through two molecules from ChEMBL document CHEMBL1137743, “Synthesis, antimicrobial evaluation and QSAR study of some 3-hydroxypyridine-4-one and 3-hydroxypyran-4-one derivatives” (2009).

≈ marks a conversion by molar mass, not a printed value.

One experiment has as its system Aspergillus flavus. The experiment is described as follows: Antifungal activity against Aspergillus flavus PTCC 5003 after 48 hrs by microplate alamar blue assay. Type of experiment: functional. Particulars: PTCC 5003, 48 h. Summed up:
(§1)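 Fungi from Persian type culture collection, tested in RPMI 1640 buffered with MOPS at pH 7.0. Final inoculum 1.5 ×10⁵. Compounds in DMSO, twofold serial dilutions over 8–512 in 96-well plates with Alamar Blue, incubated 48 h at 25 °C. MIC is the lowest concentration blocking the blue-to-pink shift. Ketoconazole was the reference agent.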

The next experiment has as its system Listeria monocytogenes. The experiment is described as follows: Antibacterial activity against Listeria monocytogenes PTCC 1165 after 24 hrs by microplate alamar blue assay. Type of experiment: functional. Particulars: PTCC 1165, 24 h. Summed up: (§2)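 Bacteria from Persian type culture collection grown in Mueller–Hinton broth. Inoculum suspensions adjusted to 0.5 McFarland, final inoculum 1.5 ×10⁴. Compounds dissolved in DMSO, serially diluted twofold across the 8–512 range in 96-well plates, Alamar Blue added, sealed plates incubated 24 h at 37 °C. MIC is the lowest concentration preventing the blue-to-pink colour change. Ciprofloxacin was the reference drug.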

For the next experiment, the system named is Candida albicans. In words: Antifungal activity against Candida albicans PTCC 5027 after 48 hrs by microplate alamar blue assay. Type of experiment: functional. Particulars: for MIC: Candida albicans, PTCC 5027, 48 h. Summed up:
as §1

The next experiment deals with Aspergillus niger. The experiment is described as follows: Antifungal activity against Aspergillus niger 5021 after 48 hrs by microplate alamar blue assay. Particulars: Aspergillus niger, 5021, 48 h. Format: functional. An outline of the steps: as §1
Experiment [1] deals with Salmonella enterica subsp. enterica. In words: Antibacterial activity against Salmonella enteritidis PTCC 1091 after 24 hrs by microplate alamar blue assay. Format: functional, Salmonella enterica subsp. enterica serovar Enteritidis. Particulars: PTCC 1091, 24 h. An outline of the steps: as §2
Another experiment concerns Escherichia coli. In words: Antibacterial activity against Escherichia coli PTCC 1338 after 24 hrs by microplate alamar blue assay. Type of experiment: functional. Particulars: PTCC 1338, 24 h. Summed up: as §2
The subject of another experiment is Staphylococcus aureus. The experiment is described as follows: Antibacterial activity against Staphylococcus aureus PTCC 1337 after 24 hrs by microplate alamar blue assay. Format: functional. The note with it: for MIC: Staphylococcus aureus, PTCC 1337, 24 h. Summed up: as §2
The next experiment concerns Pseudomonas aeruginosa. In words: Antibacterial activity against Pseudomonas aeruginosa PTCC 1074 after 24 hrs by microplate alamar blue assay. Type of experiment: functional. Particulars: for MIC: Pseudomonas aeruginosa, PTCC 1074, 24 h. An outline of the steps: as §2
In another experiment the test system is Bacillus subtilis. The experiment is described as follows: Antibacterial activity against Bacillus subtilis PTCC 1023 after 24 hrs by microplate alamar blue assay. Particulars: PTCC 1023, 24 h. Type of experiment: functional. An outline of the steps:
as §2

With `O=c1cc(CCl)occ1O`, the minimum inhibitory concentration (MIC) is 16 µg/mL (≈ 99.7 µM) with Aspergillus flavus; more than 512 µg/mL against Listeria monocytogenes; 512 µg/mL (≈ 3190 µM) against Candida albicans; 128 µg/mL (≈ 797 µM) against Aspergillus niger; more than 512 µg/mL in [1]; more than 512 µg/mL against Escherichia coli. The MIC against Staphylococcus aureus, against Pseudomonas aeruginosa and with Bacillus subtilis was more than 512 µg/mL each time. Moreover, the “-logMIC” value in the experiment with Candida albicans is reported as 3.89; in the experiment on Staphylococcus aureus, 3.59; with Pseudomonas aeruginosa, 4.19.
Turning to `Cc1[nH]cc(CN(C)C)c(=O)c1O`, the minimal inhibitory concentration (MIC) against Aspergillus flavus was more than 512 µg/mL; with Listeria monocytogenes it was 512 µg/mL (≈ 2810 µM); with Candida albicans it was more than 512 µg/mL; with Aspergillus niger, 512 µg/mL (≈ 2810 µM); in experiment [1], 512 µg/mL (≈ 2810 µM); in the experiment with Escherichia coli, 512 µg/mL (≈ 2810 µM). The MIC against Staphylococcus aureus is more than 512 µg/mL; in the experiment on Pseudomonas aeruginosa, 256 µg/mL (≈ 1400 µM); with Bacillus subtilis, more than 512 µg/mL. The “-logMIC” value with Staphylococcus aureus is 3.29; in the experiment on Pseudomonas aeruginosa it was 3.59.
